Here are results for six molecules from article PMC4540355 (Biochemistry, 2009).

Assay [1] addresses fibrinogen D100 (100 kDa) fragment (human). The experiment in a line: solid-phase binding assay with 125I-labelled protein.
Assay [2] addresses fibrin monomer with both fibrinopeptides A and B cleaved (human) (UniProt P02671). The description is as above.
Assay [3] concerns the target human fibrinogen, depleted of fibronectin and plasminogen (human) (UniProt P02671). Described as above.
In assay [4] the target is T1, skelemin fragment (Mus musculus, UniProt Q62234).
T1 sequence (Q62234 1113-1666): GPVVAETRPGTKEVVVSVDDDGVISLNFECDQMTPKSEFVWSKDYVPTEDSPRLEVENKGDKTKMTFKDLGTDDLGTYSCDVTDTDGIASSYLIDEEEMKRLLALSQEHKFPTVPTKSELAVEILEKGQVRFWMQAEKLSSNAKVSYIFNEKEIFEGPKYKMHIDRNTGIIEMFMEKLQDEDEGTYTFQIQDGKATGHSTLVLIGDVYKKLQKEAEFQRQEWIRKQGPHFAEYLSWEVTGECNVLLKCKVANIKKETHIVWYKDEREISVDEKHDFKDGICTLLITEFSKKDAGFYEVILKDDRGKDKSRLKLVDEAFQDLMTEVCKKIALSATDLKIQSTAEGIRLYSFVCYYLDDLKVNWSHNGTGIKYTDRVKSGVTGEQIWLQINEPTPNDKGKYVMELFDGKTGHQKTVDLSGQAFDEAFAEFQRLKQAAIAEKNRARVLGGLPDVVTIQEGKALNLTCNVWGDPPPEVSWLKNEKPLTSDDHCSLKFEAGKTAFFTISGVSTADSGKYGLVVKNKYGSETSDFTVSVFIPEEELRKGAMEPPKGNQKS
The experiment in a line: Solid-phase assay: binding of [125I]skelemin to peptides coated on wells. The conditions noted are these: wells coated with peptide 20 μg/mL, postcoated with 1% BSA. The method, boiled down: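 Mouse skelemin fragment (residues 1113–1666) made as a GST fusion, cut free with thrombin and radioiodinated. Wells coated with wild-type or mutant αIIb 989–1008 peptide at 20 μg/mL, postcoated with 1% BSA, then given various concentrations of [125I]skelemin. Bound radioactivity counted.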

The target of assay [5] is T2, skelemin binding to αIIbβ3 (Mus musculus, UniProt Q62234).
T2 sequence (Q62234 1113-1666): T1 sequence (Q62234 1113-1666)
More on the design: species or system human.

For assay [6], the target named is T1, skelemin fragment. In kind it is binding. Put shortly:
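CM5 chip carried amine-coupled skelemin fragment (~900 RU). αIIb 989–1008 peptide at 0, 10, 20, 40, 100 and 200 μM in HBS-P with 1 mM Ca2+ and 1 mM Mg2+, injected at 5 μL/min for 10 min. Signal corrected against an EDC/NHS-activated, ethanolamine-blocked blank cell. Kd from best fit to an interaction model.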

The target in assay [7] is platelet integrin αIIbβ3 (human) (UniProt P05106). The experiment in a line: solid-phase binding assay with 125I-labelled protein.
The target of assay [8] is cellulose-bound αIIb 9-mer peptide with Arg997 substituted with Ala (human) (UniProt P08514). The experiment in a line: peptide or protein array.
Assay [9] addresses αIIb 9-mer peptides with mutations of Val990, Phe992, and Leu1000. The experiment in a line: peptide or protein array.
Assay [10] deals with cellulose-bound αIIb 9-mer peptide with Arg995 substituted with Ala (human) (UniProt P08514). The experiment in a line: peptide or protein array.
In assay [11] the test system is αIIbβ3. In kind it is binding, human. The method, boiled down: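 αIIbβ3 purified from human platelets on Concanavalin A-agarose. Passed at 0, 50, 100, 200 and 500 μg/mL in HBS-P with 1 mM Ca2+/Mg2+ over amine-coupled skelemin fragment (~900 RU), with a fibrinogen parallel cell (~1300 RU) checking resting state. For activation, DTT 3 mM final, 15 min at 4 °C, then extensive dialysis; activated integrin injected 5 min at 10 μL/min. Blank-cell corrected.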

The subject of assay [12] is αIIbβ3. In kind it is binding, human. The conditions noted are these: integrin adsorbed on plastic without ligand.

Sequence of fibrin monomer with both fibrinopeptides A and B cleaved (human) (P02671 36-866, chain 1 of 3): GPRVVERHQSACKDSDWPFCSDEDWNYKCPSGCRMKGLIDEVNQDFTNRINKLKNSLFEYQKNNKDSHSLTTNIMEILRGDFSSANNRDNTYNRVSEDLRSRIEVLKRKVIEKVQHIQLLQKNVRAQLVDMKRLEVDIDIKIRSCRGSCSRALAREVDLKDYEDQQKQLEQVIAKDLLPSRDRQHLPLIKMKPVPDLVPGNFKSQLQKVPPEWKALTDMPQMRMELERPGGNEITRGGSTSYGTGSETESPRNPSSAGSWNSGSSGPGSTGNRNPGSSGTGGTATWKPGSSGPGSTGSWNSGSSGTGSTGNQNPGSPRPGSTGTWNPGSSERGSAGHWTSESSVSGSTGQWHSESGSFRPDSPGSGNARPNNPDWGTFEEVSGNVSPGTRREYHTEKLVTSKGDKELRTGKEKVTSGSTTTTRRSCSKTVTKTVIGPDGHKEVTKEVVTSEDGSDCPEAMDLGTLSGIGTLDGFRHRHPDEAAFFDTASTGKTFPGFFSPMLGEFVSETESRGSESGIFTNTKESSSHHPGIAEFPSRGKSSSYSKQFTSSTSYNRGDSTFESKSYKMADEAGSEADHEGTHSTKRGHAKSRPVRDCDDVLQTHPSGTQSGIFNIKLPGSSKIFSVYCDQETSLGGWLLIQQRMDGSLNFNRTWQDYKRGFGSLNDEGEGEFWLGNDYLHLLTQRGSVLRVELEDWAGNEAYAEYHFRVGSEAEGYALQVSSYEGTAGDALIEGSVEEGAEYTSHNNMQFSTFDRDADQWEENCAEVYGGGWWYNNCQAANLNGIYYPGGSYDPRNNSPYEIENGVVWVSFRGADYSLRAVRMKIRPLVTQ
Sequence of fibrin monomer with both fibrinopeptides A and B cleaved (human) (P02675 45-491, chain 2 of 3, further chain): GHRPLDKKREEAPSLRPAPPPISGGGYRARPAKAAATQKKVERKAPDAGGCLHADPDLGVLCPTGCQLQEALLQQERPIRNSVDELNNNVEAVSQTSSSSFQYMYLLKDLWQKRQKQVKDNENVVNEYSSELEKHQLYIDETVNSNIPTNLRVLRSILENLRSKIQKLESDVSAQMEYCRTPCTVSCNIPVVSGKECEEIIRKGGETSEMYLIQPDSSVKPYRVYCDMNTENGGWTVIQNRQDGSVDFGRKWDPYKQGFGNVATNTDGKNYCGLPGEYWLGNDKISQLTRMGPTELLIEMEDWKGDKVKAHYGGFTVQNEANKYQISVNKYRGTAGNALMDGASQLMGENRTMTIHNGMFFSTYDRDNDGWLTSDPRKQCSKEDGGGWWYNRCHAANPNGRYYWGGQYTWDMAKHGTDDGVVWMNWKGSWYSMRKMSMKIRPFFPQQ
Sequence of fibrin monomer with both fibrinopeptides A and B cleaved (human) (P02679 27-453, chain 3 of 3, further chain): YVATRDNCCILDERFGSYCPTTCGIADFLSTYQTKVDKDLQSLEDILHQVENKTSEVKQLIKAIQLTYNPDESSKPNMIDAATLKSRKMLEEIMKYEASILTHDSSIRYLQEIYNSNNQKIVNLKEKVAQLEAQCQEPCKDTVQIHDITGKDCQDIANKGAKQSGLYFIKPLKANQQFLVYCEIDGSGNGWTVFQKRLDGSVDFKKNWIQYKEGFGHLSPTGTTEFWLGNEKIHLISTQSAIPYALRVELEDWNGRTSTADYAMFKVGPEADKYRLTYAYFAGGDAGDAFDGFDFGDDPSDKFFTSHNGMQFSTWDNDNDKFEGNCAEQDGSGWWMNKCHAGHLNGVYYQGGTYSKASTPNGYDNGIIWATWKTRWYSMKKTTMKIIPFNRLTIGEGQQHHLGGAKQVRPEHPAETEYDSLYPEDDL
Sequence of human fibrinogen, depleted of fibronectin and plasminogen (human) (P02671 36-866, chain 1 of 3): as the sequence (P02671 36-866, chain 1 of 3) above
Sequence of human fibrinogen, depleted of fibronectin and plasminogen (human) (P02675 45-491, chain 2 of 3, further chain): as the sequence (P02675 45-491, chain 2 of 3, further chain) above
Sequence of human fibrinogen, depleted of fibronectin and plasminogen (human) (P02679 27-453, chain 3 of 3, further chain): as the sequence (P02679 27-453, chain 3 of 3, further chain) above

Take “platelet integrin αIIbβ3 (from UniProt P05106 27-788) (complex)”: the amount of αIIbβ3 bound in assay [1], in assay [2] and in assay [3] was 76 ng in each case.
On to “GY^715 WALLITIADRKEFAKF^730 [β3 mutant 1]”, for which the “Binding of [125I]skelemin to immobilized peptide” value (“Binding of [125I]skelemin” below) on skelemin fragment [4] is reported as “reduced level of skelemin binding”.
Consider “GY^715 WALLITIADAKEFAKF^730 [β3 mutant 2]”, for which the “Overall activity relative to the wild-type counterpart” value in [5] (skelemin binding and inhibition) is “residual activity”. In addition, on skelemin fragment [4], the “Binding of [125I]skelemin” value is on record as “still further loss”.
Turning to “KVGFFKANAPALEEDDEEGE [mutant αIIb peptide]”, the “Inhibition of skelemin binding to αIIbβ3 prebound to ligands” value in assay [5] (mutant peptide) is “did not inhibit”. In addition, the “Binding of [125I]skelemin” value on skelemin fragment [4] is given as “lost the ability to bind”. The “Binding to skelemin coupled to the chip (SPR)” value on skelemin fragment [6] was “did not bind”.

B1: recombinant fragment spanning immunoglobulin C2-like motifs 3–7 of mouse skelemin (domain or fragment)
chain: T1 sequence (Q62234 1113-1666)
modifications: 125I label (IODO-GEN) where used as [125I]skelemin
In assay [7], B1 gave a Kd, high-affinity class of binding sites of 0.123 µM; a Kd, low-affinity class of binding sites of 1.1 µM; a N, high-affinity interaction (skelemin to receptor) (skelemin per receptor) of 1; a N, low-affinity interaction (skelemin to receptor) (skelemin per receptor) of 0.33. In [8], this molecule displayed a reduction of binding against the wild-type peptide of 70%. Moreover, the reduction of binding against the wild-type peptide in [9] was 40 to 50%. This molecule gave a reduction of binding against the wild-type peptide in assay [10] of 70%.

B2: skelemin fragment: recombinant fragment spanning immunoglobulin C2-like motifs 3–7 of mouse skelemin, residues 1113–1666 (protein)
chain: T1 sequence (Q62234 1113-1666)
modifications: 125I label (IODO-GEN) where used as [125I]skelemin; left off: GST, end not stated, cleaved
In the case of B2, in the assay on αIIbβ3 [11] (resting integrin, various concentrations), the “Interaction of resting soluble αIIbβ3 with immobilized skelemin fragment” value is given as “No interaction was detected”. The “Binding of DTT-treated soluble αIIbβ3 to immobilized skelemin fragment” value with αIIbβ3 [11] (αIIbβ3 activated with 3 mM DTT 15 min at 4 °C, 0-500 μg/mL) is on record as “did not bind”. For the same molecule, in the assay on αIIbβ3 [12], the “Skelemin binding to αIIbβ3 immobilized directly on plastic” value is “small amount”.
